For experiment [1], the target named is Delta-type opioid receptor (Rattus norvegicus, UniProt P33533). The experiment in a line: Displacement of [3H]deltorphin 2 from delta opioid receptor in Sprague-Dawley rat brain P2 synaptosomal membrane. In a few lines: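 Equilibrium incubation 2.5 h at 23 °C. Filtration through glass fibre filters pre-soaked in 0.1% polyethylenimine, then three washes in ice-cold buffered 0.1% BSA. Ki by Cheng–Prusoff.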

Experiment [2] has as its target Mu-type opioid receptor (Rattus norvegicus, UniProt P33535). The experiment is described as follows: Displacement of [3H]DAMGO from mu opioid receptor in Sprague-Dawley rat brain P2 synaptosomal membrane. (In general: Loss of bound radioactivity is the signal in a displacement assay; it reports binding, not function.)
The species named for a further experiment is Rattus norvegicus. The experiment in a line: Ratio of Ki for Sprague-Dawley rat mu opioid receptor to Ki for Sprague-Dawley rat delta opioid receptor.
Experiment [3] has as its target T1, Delta-type opioid receptor (Mus musculus, UniProt P32300). The experiment in a line: Antagonist activity at delta opioid receptor in mouse vas deference. In kind it is functional. The note with it: read-out: pA2 (converted). In a few lines: (§1)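 Organ-bath tissue preparations in physiological buffer, pH 7.5, with electrically evoked contractions. Delta antagonism on mouse vas deferens measured against deltorphin II. Mu antagonism on male Hartley guinea pig ileum myenteric plexus longitudinal muscle measured against endomorphin-2. pA2 derived by the Kosterlitz and Watt method.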

For experiment [4], the target named is T2, Mu-type opioid receptor (Cavia porcellus, UniProt P97266). The experiment in a line: Antagonist activity at mu opioid receptor in Hartley guinea pig small intestine. The note with it: read-out: pA2 (converted). In kind it is functional, tissue-based. The procedure, abridged:
as §1

The target of experiment [5] is T1, Delta-type opioid receptor. The experiment in a line: Agonist activity at delta opioid receptor in mouse vas deference. It counts as functional. The procedure, abridged: (§2)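 Isolated tissue assay in organ baths with balanced salt solution in physiological buffer, pH 7.5. Delta agonism measured on single mouse vas deferens, mu agonism on myenteric plexus longitudinal muscle strips (2–3 cm) from small intestine of male Hartley guinea pigs. Inhibition of electrically evoked contraction; IC50 (nM) from dose-response curves. DPDPE (MVD) and PL017 (GPI) run as internal standards. Mean ± SE of at least four tissue samples.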

Experiment [6] has as its target T2, Mu-type opioid receptor. The experiment is described as follows: Agonist activity at mu opioid receptor in Hartley guinea pig small intestine. It counts as functional, tissue-based. The procedure, abridged: as §2

Sequence of Mu-type opioid receptor (Rattus norvegicus, UniProt P33535) (P33535 whole entry): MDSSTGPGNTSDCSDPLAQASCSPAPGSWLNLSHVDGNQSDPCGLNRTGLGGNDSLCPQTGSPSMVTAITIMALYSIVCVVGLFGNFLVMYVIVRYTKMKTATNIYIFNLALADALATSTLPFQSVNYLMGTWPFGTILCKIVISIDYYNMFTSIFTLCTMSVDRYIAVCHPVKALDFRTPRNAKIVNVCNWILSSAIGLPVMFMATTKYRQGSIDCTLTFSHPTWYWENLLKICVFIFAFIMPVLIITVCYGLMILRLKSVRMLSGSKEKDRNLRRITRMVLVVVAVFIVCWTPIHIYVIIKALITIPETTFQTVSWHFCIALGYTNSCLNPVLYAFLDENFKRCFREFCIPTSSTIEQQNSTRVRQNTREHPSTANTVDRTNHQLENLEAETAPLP
T2 sequence (P97266 whole entry): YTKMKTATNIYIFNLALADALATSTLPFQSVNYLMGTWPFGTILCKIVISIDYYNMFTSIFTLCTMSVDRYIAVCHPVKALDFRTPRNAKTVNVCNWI
Sequence of Delta-type opioid receptor (Rattus norvegicus, UniProt P33533) (P33533 whole entry): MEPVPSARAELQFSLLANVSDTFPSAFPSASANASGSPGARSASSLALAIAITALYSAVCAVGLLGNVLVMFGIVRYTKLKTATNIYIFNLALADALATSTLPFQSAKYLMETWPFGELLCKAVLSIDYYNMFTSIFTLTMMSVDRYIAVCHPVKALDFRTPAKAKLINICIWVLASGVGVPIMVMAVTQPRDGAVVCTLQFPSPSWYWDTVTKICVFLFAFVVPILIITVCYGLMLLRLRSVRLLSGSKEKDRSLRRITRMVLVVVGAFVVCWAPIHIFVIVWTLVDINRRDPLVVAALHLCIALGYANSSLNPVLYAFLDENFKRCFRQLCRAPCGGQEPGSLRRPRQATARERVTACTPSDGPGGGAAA
T1 sequence (P32300 whole entry): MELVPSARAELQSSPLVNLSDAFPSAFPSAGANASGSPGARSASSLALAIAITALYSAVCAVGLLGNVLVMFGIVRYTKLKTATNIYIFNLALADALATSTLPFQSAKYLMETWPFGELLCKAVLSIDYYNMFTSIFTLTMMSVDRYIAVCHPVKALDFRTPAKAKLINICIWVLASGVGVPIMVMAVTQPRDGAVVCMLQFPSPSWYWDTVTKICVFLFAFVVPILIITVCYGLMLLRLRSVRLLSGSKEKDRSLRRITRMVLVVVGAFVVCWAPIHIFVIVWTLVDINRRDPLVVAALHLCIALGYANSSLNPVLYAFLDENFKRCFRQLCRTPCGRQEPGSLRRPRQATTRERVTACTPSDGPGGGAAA

On to `CN(C)[C@@H](Cc1c(F)cc(O)cc1F)C(=O)N1Cc2ccccc2C[C@H]1C(=O)O`, for which the Ki (in general, a dissociation constant, usually derived from enzyme kinetics or from competition with a known ligand) is 29.2 nM in experiment [1] and 573 nM at Mu-type opioid receptor [2]. Moreover, the Selectivity ratio in the experiment listed under Rattus norvegicus was determined as 20.

With `N[C@@H](Cc1ccc(O)cc1)C(=O)N1Cc2ccccc2C[C@H]1C(=O)N[C@@H](CC(=O)O)c1nc2ccccc2[nH]1`, the values for the Ki (in experiment [1]; at Mu-type opioid receptor [2]) were 0.177 nM and 684 nM, respectively. For the same compound, the Kb in experiment [3] was 1.41 nM. In the experiment listed under Rattus norvegicus, the Selectivity ratio stood at 3860.

Regarding `Cc1cc(O)cc(C)c1C[C@@H](C(=O)N1Cc2ccccc2C[C@H]1C(N)=O)N(C)C`, the Ki stood at 0.309 nM in experiment [1] and 511 nM at Mu-type opioid receptor [2]. For the same compound, the Kb is 0.126 nM in experiment [3] and 501 nM at Mu-type opioid receptor [4]. Further, the Selectivity ratio in the experiment filed under Rattus norvegicus is 1660.

Consider `CN(C)[C@@H](Cc1c(F)cc(O)cc1F)C(=O)N1Cc2ccccc2C[C@H]1C(N)=O`, for which the Ki was 176 nM in experiment [1] and 596 nM at Mu-type opioid receptor [2]. In addition, the Selectivity ratio in the experiment filed under Rattus norvegicus is 3.

Regarding `N[C@@H](Cc1c(F)cc(O)cc1F)C(=O)N1Cc2ccccc2C[C@H]1C(=O)NCc1nc2ccccc2[nH]1`, the Ki in experiment [1] is 1.01 nM; at Mu-type opioid receptor [2], 54.5 nM. For the same compound, the IC50 (in general, the concentration that inhibits the measured activity by half) in experiment [5] is 67.3 nM; at Mu-type opioid receptor [6] it was greater than 10 µM. Moreover, the Selectivity ratio in the experiment listed under Rattus norvegicus stood at 54.

Turning to `CN(C)[C@@H](Cc1ccc(O)cc1)C(=O)N1Cc2ccccc2C[C@H]1C(=O)O`, the results for the Ki (in experiment [1]; at Mu-type opioid receptor [2]) were 34.8 nM and 1230 nM, respectively. Further, the Selectivity ratio in the experiment listed under Rattus norvegicus was determined as 35.

Regarding `CN(C)[C@@H](Cc1ccc(O)cc1)C(=O)N1Cc2ccccc2C[C@H]1C(N)=O`, the Ki in experiment [1] worked out at 201 nM; at Mu-type opioid receptor [2] it was 1450 nM. In the experiment filed under Rattus norvegicus, the Selectivity ratio was 7.

As for `N[C@@H](Cc1c(F)cc(O)cc1F)C(=O)N1Cc2ccccc2C[C@H]1C(=O)N[C@@H](CC(=O)O)c1nc2ccccc2[nH]1`, the Ki is 0.162 nM in experiment [1] and 225 nM on Mu-type opioid receptor [2]. Further, the Kb in experiment [3] is 1.12 nM. Besides, in the experiment listed under Rattus norvegicus, the Selectivity ratio came to 1390.

The compound `Cc1cc(O)cc(C)c1C[C@@H](C(=O)N1Cc2ccccc2C[C@H]1C(=O)O)N(C)C` came in with a Ki in experiment [1] of 0.118 nM. Also, the Kb at Mu-type opioid receptor [4] was 1580 nM. The Selectivity ratio in the experiment listed under Rattus norvegicus was 20600.

Regarding `N[C@@H](Cc1ccc(O)cc1)C(=O)N1Cc2ccccc2C[C@H]1C(=O)NCc1nc2ccccc2[nH]1`, the Ki in experiment [1] worked out at 0.913 nM; at Mu-type opioid receptor [2], 66.9 nM. Also, the figures for the IC50 (in experiment [5]; at Mu-type opioid receptor [6]) were 50.1 nM and 4.22 µM, respectively. In the experiment listed under Rattus norvegicus, the Selectivity ratio turned out to be 73.

Source of the values: ChEMBL document CHEMBL1212862, “Role of 2',6'-dimethyl-l-tyrosine (Dmt) in some opioid lead compounds” (Bioorg Med Chem, 2010).
